Measured values published in ChEMBL document CHEMBL1151733, “Pirinixic acid derivatives as novel dual inhibitors of microsomal prostaglandin E2 synthase-1 and 5-lipoxygenase” (J Med Chem, 2008).
Calls of active or inactive are those of the source. The rule behind the calls is not given here.

Assays:
[1] = target: T1, Prostaglandin G/H synthase 2 (Homo sapiens, UniProt P35354); assay: Inhibition of human recombinant COX2
T1 sequence (P35354 whole entry): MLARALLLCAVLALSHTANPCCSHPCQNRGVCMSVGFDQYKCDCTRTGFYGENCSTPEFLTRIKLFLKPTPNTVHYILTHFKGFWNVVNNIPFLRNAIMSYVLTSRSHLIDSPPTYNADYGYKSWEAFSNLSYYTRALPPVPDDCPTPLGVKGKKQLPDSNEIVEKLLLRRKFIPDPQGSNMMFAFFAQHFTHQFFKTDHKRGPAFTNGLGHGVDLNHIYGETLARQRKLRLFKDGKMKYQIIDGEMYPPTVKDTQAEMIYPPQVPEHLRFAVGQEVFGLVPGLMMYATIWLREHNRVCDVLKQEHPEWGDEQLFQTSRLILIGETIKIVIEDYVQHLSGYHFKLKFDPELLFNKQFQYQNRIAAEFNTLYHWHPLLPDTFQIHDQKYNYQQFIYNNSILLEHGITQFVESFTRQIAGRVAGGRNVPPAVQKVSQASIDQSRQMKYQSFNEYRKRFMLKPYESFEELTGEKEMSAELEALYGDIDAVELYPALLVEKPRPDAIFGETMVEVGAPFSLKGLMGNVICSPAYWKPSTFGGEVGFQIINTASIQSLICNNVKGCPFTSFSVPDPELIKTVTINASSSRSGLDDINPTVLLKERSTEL
How it was run: (§1)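 Ovine COX-1 (50 units) or human recombinant COX-2 (20 units) in 100 mM Tris pH 8 with 5 mM glutathione, 5 µM hemoglobin and 100 µM EDTA. Compound preincubation 5 min at 4 °C, then prewarming 60 s at 37 °C. AA added at 5 µM for COX-1 or 2 µM for COX-2, reacted 5 min at 37 °C. 12-HHT extracted and quantified by HPLC. Mean ± SE, n = 3.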

[2] = target: T2, Prostaglandin E synthase (Homo sapiens) (UniProt O14684); assay: Inhibition of PGES1 in human A549 cell microsome assessed as PGE2 formation at 10 uM by cell-free assay relative to control; design: scale not given: the % may be the effect or the level left
T2 sequence (whole entry): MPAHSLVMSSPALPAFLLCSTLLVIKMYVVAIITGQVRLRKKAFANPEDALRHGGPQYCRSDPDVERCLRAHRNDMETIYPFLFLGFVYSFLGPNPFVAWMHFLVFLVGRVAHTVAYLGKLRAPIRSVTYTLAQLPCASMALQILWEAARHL
How it was run: (§2)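 Microsomes from A549 cells grown with IL-1β (1 ng/mL, 72 h), diluted in 0.1 M potassium phosphate pH 7.4 with 2.5 mM glutathione. Compound or DMSO added 15 min before PGH₂ (20 µM final). Reaction ran 1 min at 4 °C and was stopped with FeCl₂/citric acid. PGE₂ isolated by C18 SPE, then RP-HPLC with UV at 195 nm against 11β-PGE₂ internal standard.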

[3] = target: T3, Polyunsaturated fatty acid 5-lipoxygenase (Homo sapiens) (UniProt P09917); assay: Inhibition of 5-LO in human PMNL cells at 10 uM relative to control; assay type: cell-based; design: scale not given: the % may be the effect or the level left
T3 sequence (whole entry): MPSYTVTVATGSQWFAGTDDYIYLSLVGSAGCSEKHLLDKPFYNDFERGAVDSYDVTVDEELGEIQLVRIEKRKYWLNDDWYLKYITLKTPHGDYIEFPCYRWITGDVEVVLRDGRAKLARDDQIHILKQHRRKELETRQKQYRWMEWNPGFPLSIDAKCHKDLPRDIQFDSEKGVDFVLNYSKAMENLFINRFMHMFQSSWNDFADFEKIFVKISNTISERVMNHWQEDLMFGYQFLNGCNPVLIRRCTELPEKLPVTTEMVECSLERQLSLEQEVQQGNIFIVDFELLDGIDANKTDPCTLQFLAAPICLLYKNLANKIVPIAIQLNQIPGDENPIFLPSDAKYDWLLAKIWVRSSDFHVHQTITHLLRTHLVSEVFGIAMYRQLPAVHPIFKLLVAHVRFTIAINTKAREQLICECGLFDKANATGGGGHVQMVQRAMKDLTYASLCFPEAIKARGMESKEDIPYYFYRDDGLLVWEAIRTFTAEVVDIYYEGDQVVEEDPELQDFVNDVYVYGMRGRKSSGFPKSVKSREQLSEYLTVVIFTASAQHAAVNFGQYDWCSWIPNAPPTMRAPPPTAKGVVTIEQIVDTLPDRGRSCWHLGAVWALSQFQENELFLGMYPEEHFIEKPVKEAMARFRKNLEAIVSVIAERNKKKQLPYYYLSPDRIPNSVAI
How it was run: (§3)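 Freshly isolated human PMNL from leukocyte concentrates of healthy donors, 5 × 10⁶ cells/mL in PBS pH 7.4 with 1 mg/mL glucose and 1 mM CaCl₂. Preincubated with compound 15 min at RT, then stimulated with 2.5 µM A23187 plus 20 µM AA for 10 min at 37 °C. Stopped with methanol; LTB₄, its all-trans isomers and 5-H(P)ETE quantified by HPLC with PGB₁ internal standard.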

[4] = target: T4, Prostaglandin G/H synthase 1 (Ovis aries, UniProt P05979); assay: Inhibition of ovine COX1; how it was run: as §1
T4 sequence (P05979 whole entry): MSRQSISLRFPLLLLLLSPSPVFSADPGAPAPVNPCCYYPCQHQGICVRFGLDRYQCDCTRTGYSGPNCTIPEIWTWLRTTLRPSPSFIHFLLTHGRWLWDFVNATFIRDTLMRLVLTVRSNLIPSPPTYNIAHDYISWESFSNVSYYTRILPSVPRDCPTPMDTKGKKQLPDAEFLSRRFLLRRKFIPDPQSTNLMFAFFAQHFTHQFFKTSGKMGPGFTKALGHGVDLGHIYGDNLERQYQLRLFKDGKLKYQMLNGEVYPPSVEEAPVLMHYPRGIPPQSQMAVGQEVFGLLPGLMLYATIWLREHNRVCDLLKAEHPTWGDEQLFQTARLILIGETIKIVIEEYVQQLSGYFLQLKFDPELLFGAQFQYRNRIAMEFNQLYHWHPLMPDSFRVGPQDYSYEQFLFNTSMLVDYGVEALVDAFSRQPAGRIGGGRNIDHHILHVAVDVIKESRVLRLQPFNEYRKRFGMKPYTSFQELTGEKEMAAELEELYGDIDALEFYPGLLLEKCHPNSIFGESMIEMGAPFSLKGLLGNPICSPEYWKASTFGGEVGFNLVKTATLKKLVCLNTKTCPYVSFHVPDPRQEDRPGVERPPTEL

[5] = target: T5, Polyunsaturated fatty acid 5-lipoxygenase (Homo sapiens, UniProt P09917); assay: Inhibition of 5-LO in PMNL cells; assay type: cell-based; how it was run: as §3
T5 sequence (P09917 whole entry): T3 sequence (whole entry)

Prostaglandin E synthase = target: T6, Prostaglandin E synthase (Homo sapiens, UniProt O14684); assay: Inhibition of PGES1 in human A549 cell microsome assessed as PGE2 formation by cell-free assay; how it was run: as §2
T6 sequence (O14684 whole entry): T2 sequence (whole entry)

[6] = target: T5, Polyunsaturated fatty acid 5-lipoxygenase; assay: Inhibition of human recombinant 5-LO expressed in Escherichia coli by cell-free assay
How it was run: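 Human 5-LO expressed in E. coli MV1190 (pT3-5LO) at 27 °C, partially purified from the 100000g lysate supernatant. Held in PBS pH 7.4 with 1 mM EDTA and 1 mM ATP with compound for 10 min at 4 °C, warmed 30 s at 37 °C, then started with 2 mM CaCl₂ plus 20 µM AA. After 10 min at 37 °C, stopped with cold methanol; products measured by HPLC.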

[7] = target: T7, Prostaglandin G/H synthase 1 (Ovis aries) (UniProt P05979); assay: Inhibition of ovine COX1 assessed as remaining activity at 10 uM relative to control; how it was run: as §1
T7 sequence (whole entry): T4 sequence (P05979 whole entry)

[8] = target: T8, Prostaglandin G/H synthase 2 (Homo sapiens) (UniProt P35354); assay: Inhibition of human recombinant COX2 assessed as remaining activity at 10 uM relative to control; how it was run: as §1
T8 sequence (whole entry): T1 sequence (P35354 whole entry)

SMILES | IC50 [1] | Activity [2] | Activity [3] | IC50 [4] | IC50 [5] | IC50 (Prostaglandin E synthase) | IC50 [6] | Activity [7] | Activity [8]
CCCCCCC(Sc1nc(Cl)cc(NCCOc2ccccc2)n1)C(=O)O (configuration not stated) | > 10 µM | 79.9% | 28% | > 10 µM |  |  |  |  | 
CCCCCCC(Sc1nc(Cl)cc(Nc2cccc(C)c2C)n1)C(=O)OCC (configuration not stated) | > 10 µM | inactive |  | > 10 µM |  |  |  |  | 
O=C(O)CSc1nc(OCCc2ccccc2)cc(OCCc2ccccc2)n1 | > 10 µM | 66.4% | 40.6% | > 10 µM |  |  |  |  | 
Cc1cccc(Nc2cc(Cl)nc(SC(C)(C)C(=O)O)n2)c1C | > 10 µM | 83.8% |  | > 10 µM |  |  |  |  | 
CCCCCCC(Sc1nc(Cl)cc(Nc2cc(C)c(-c3ccccc3)cc2OC)n1)C(=O)O (configuration not stated) | > 10 µM | 24.9% | 3.1% | > 10 µM | 0.5 µM | 2.1 µM | 2 µM | 71.2% | 53.7%
CCCCCCC(Sc1nc(Cl)cc(Nc2ccc3ncccc3c2)n1)C(=O)OCC (configuration not stated) | > 10 µM | 39.1% |  | > 10 µM |  | 5.6 µM |  | 69.5% | 61.7%
CCCCCCC(Sc1nc(Cl)cc(NCCc2ccccc2)n1)C(=O)O (configuration not stated) | > 10 µM | 70% | 16.1% | > 10 µM |  |  |  |  | 
CCCCCCC(Sc1nc(Cl)cc(Nc2cc(OCC(F)(F)F)cc(OCC(F)(F)F)c2)n1)C(=O)O (configuration not stated) |  |  | 8% |  | 1.5 µM |  | 3 µM | 40% | 70.4%
CCCCCCC(Sc1nc(Cl)cc(Nc2cccc(C)c2C)n1)C(=O)O (configuration not stated) | > 10 µM | 31.9% |  | > 10 µM |  |  | 6.5 µM | 75.2% | 62%
CCCCCCCCC(Sc1nc(Cl)cc(Nc2cccc(C)c2C)n1)C(=O)O (configuration not stated) | > 10 µM | 29.8% | 7% | > 10 µM |  |  |  |  | 
Cc1cccc(Nc2cc(Cl)nc(SC(C(=O)O)c3cccc4ccccc34)n2)c1C (configuration not stated) |  |  | 16.8% |  | 5 µM |  |  | 42.2% | 32.5%
Cc1cccc(Nc2cc(Cl)nc(SCC(=O)O)n2)c1C [PIRINIXIC ACID] | > 10 µM | inactive |  | > 10 µM |  |  |  |  | 
CCCCCCC(Sc1nc(Cl)cc(NCc2ccc(-c3ccccc3)cc2)n1)C(=O)OCC (configuration not stated) | > 10 µM | inactive | 80.2% | > 10 µM |  |  |  |  | 
CCCCCCC(Sc1nc(Cl)cc(Oc2ccc3ncccc3c2)n1)C(=O)O (configuration not stated) | > 10 µM | 67.4% |  | > 10 µM |  |  |  |  | 
CCCCCC[C@H](Sc1nc(Cl)cc(Nc2ccc(-c3ccc(C#N)cc3)cc2)n1)C(=O)O | > 10 µM | 23% | 2.8% | > 10 µM |  |  | 1.5 µM |  | 
CCCCCCC(Sc1nc(Cl)cc(NCCOc2ccccc2)n1)C(=O)OCC (configuration not stated) | > 10 µM | 80.7% | 37.1% | > 10 µM |  |  |  |  | 
CC(=O)N(O)C/C=C/c1cccc(Oc2ccccc2)c1 | > 10 µM | inactive |  | > 10 µM |  |  |  |  | 
CCCCC(Sc1nc(Cl)cc(Nc2cccc(C)c2C)n1)C(=O)O (configuration not stated) | > 10 µM | inactive |  | > 10 µM |  |  |  |  | 
CCCCCC[C@@H](Sc1nc(Cl)cc(Nc2ccc(-c3ccc(C#N)cc3)cc2)n1)C(=O)O | > 10 µM | 36.8% | 2.8% | > 10 µM |  |  | 0.8 µM |  | 
Cc1cccc(Nc2cc(Cl)nc(SC(C)C(=O)O)n2)c1C (configuration not stated) | > 10 µM | inactive |  | > 10 µM |  |  |  |  | 
CCCCCCC(Sc1nc(Cl)cc(NCc2ccc(-c3ccccc3)cc2)n1)C(=O)O (configuration not stated) | > 10 µM | 21.8% | 3% | > 10 µM | 1 µM |  | 2 µM | 67.3% | 61.3%
CCCCCCC(Sc1nc(Cl)cc(Nc2ccc(-c3ccc(C#N)cc3)cc2)n1)C(=O)O (configuration not stated) | > 10 µM | 26.1% | 2.7% | > 10 µM | 0.4 µM |  | 1.5 µM | 66% | 61.2%
CCCCC(Sc1nc(OCCc2ccccc2)cc(OCCc2ccccc2)n1)C(=O)O (configuration not stated) | > 10 µM | 43.1% | 2.7% | > 10 µM |  |  |  |  | 
CCCCC(Sc1nc(OCCc2ccccc2)cc(OCCc2ccccc2)n1)C(=O)OCC (configuration not stated) | > 10 µM | inactive | 80.1% | > 10 µM |  |  |  |  | 
Cc1cccc(Nc2cc(Cl)nc(SC(C(=O)O)c3ccccc3)n2)c1C (configuration not stated) | > 10 µM | 74.6% |  | > 10 µM |  |  |  |  | 
CCCCCCC(Sc1nc(Cl)cc(NCc2ccc3ncccc3c2)n1)C(=O)O (configuration not stated) | > 10 µM | 85.7% |  | > 10 µM |  |  |  |  | 
CCCCCCC(Sc1nc(Cl)cc(Nc2ccc(-c3ccccc3)cc2)n1)C(=O)O (configuration not stated) | > 10 µM | 21.7% | 4.1% | > 10 µM | 0.7 µM | 1.6 µM | 1.5 µM | 52.3% | 57.1%
CCCCCCC(Sc1nc(Cl)cc(Nc2ccc3ncccc3c2)n1)C(=O)O (configuration not stated) | > 10 µM | 59% |  | > 10 µM |  |  |  |  | 
